For experiment [1], the target named is T1, 17-beta-hydroxysteroid dehydrogenase type 3 (Rattus norvegicus) (UniProt O54939).
T1 sequence (whole entry): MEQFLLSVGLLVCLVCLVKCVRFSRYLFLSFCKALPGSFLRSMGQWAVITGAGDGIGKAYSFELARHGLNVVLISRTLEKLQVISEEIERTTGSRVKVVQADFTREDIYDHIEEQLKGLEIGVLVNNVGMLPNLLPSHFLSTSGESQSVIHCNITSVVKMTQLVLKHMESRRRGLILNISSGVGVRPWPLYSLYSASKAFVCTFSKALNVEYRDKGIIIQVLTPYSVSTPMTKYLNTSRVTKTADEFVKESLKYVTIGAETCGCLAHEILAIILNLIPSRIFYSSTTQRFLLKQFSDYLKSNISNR
The experiment in a line: Inhibition of 17beta-HSD3 in rat testes microsomal fraction using [14C]-4-androstene-3,17-dione as substrate assessed as testosterone formation at 1 uM after 2 hrs by thin layer chromatography. The class given is microsomes. Conditions: Testis. The method, boiled down: (§1)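 Rat testis microsomes supplying 17β-HSD3, converting [14C]-4-androstene-3,17-dione (50 nM) into testosterone. Inhibition of this transformation is measured at a fixed inhibitor concentration and expressed as mean ± SD of triplicate.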

For experiment [2], the target named is T1, 17-beta-hydroxysteroid dehydrogenase type 3 (Rattus norvegicus). Put plainly: Inhibition of 17beta-HSD3 in rat testes microsomal fraction using [14C]-4-androstene-3,17-dione as substrate assessed as testosterone formation at 0.1 uM after 2 hrs by thin layer chromatography. Conditions: Testis. It is filed as microsomes. The essentials: as §1
Experiment [3] deals with T2, 17-beta-hydroxysteroid dehydrogenase type 3 (Rattus norvegicus, UniProt O54939).
T2 sequence (O54939 whole entry): T1 sequence (whole entry)
The experiment in a line: Inhibition of 17beta-HSD3 in rat testes microsomal fraction using [14C]-4-androstene-3,17-dione as substrate assessed as testosterone formation after 2 hrs by thin layer chromatography. The method, boiled down:
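Rat testis microsomal fraction as 17β-HSD3 source, converting [14C]-Δ4-dione (50 nM) to [14C]-testosterone. Activity is plotted against log inhibitor concentration. IC50 is fitted from the inhibition curves. Values are mean ± SD of triplicates.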

Regarding `O=C1OC2(CCCCC2)CN[C@H]1Cc1ccccc1`, the inhibition in experiment [1] worked out at 19.5%; in experiment [2], 6.2%.
On to `CC1CN(S(=O)(=O)c2ccccc2C(F)(F)F)C(C)CN1C[C@@]1(O)CC[C@@]2(C)[C@@H](CC[C@@H]3[C@@H]2CC[C@]2(C)C(=O)CC[C@@H]32)C1` (stereo partly specified), for which, in experiment [3], the IC50 came to 14 nM. Also, in experiment [2], the inhibition stood at 47.3%.
As for `C[C@]12CC[C@]3(CN[C@H](Cc4ccccc4)C(=O)O3)C[C@@H]1CC[C@@H]1[C@@H]2CC[C@]2(C)C(=O)CC[C@@H]12`, the values for the inhibition in experiment [1] and in experiment [2] were 63.2% and 18.5%, respectively.
Consider `C[C@]12CC[C@]3(CN[C@@H](Cc4ccccc4)C(=O)O3)C[C@@H]1CC[C@@H]1[C@@H]2CC[C@]2(C)C(=O)CC[C@@H]12`, for which the inhibition worked out at 92% in experiment [1] and 48.8% in experiment [2]. Further, in experiment [3], the IC50 came to 22 nM.
In the case of `C[C@]12CC[C@@]3(C[C@@H]1CC[C@@H]1[C@@H]2CC[C@]2(C)C(=O)CC[C@@H]12)CN(Cc1ccccc1)[C@H](Cc1ccccc1)C(=O)O3`, the inhibition in experiment [1] turned out to be 87.3%; in experiment [2], 25.6%.
On the same counts, the results for `O=C1OC2(CCCCC2)CN(Cc2ccccc2)[C@H]1Cc1ccccc1` are 24.3% and 24.2%.
On to `C[C@]12CC[C@@]3(C[C@@H]1CC[C@@H]1[C@@H]2CC[C@]2(C)C(=O)CC[C@@H]12)CN(Cc1ccccc1)[C@@H](Cc1ccccc1)C(=O)O3`, for which the inhibition amounted to 90.4% in experiment [1] and 58.2% in experiment [2]. Moreover, in experiment [3], the IC50 was found to be 58 nM.

The record behind these values is ChEMBL document CHEMBL3085755, “Synthesis of 3-spiromorpholinone androsterone derivatives as inhibitors of 17β-hydroxysteroid dehydrogenase type 3” (Bioorg Med Chem Lett, 2013).
